Sampled rows, rich in hits. Any-hit rate of the full collection: about 3.3%.
5-HT1A blocker – human 5-HT1a receptor antagonists, primary screen, cell-based, CHO, Ga15 NFAT-bla reporter; inhibition, % at 10 µM; CHO 5-HT1a Ga15 NFAT-bla reporter, antagonist mode; actives 0.68% (n = 62,000);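 active = inhibition above the mean of all tested compounds plus 3 SD, cut at about 43% in these data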;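 note: receptor stimulated by 5-CT agonist at 100 nM near EC80; beta-lactamase reporter measured by ratiometric fluorescence of a cleavable substrate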
5HT1E antag – 5-HT1E receptor antagonists, primary screen, cell-based, HTS | actives 0.99% (n = 65,000) | inhibition, % at 6 µM | CHO 5-HT1E Ga15 NFAT-bla reporter, FRET, antagonist | AID 571, 2007;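 active = inhibition above a set limit, the mean inhibition across every tested compound plus 3 SD, cut at about 29% in these data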;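 note: signal is the 460 over 535 nm emission ratio of beta-lactamase substrate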
Target sequence (P28566 whole entry, looked up): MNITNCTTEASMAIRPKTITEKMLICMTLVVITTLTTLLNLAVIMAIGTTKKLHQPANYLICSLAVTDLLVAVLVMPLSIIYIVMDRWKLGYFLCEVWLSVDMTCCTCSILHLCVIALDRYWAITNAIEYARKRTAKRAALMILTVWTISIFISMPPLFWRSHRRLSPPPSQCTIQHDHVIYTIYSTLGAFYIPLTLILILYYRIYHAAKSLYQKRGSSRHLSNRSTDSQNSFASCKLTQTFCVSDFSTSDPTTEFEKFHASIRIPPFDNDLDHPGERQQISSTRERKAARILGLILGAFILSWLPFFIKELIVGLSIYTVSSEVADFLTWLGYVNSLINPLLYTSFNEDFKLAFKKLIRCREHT
HTR1E agonist – 5-HT1E receptor agonists, primary screen, cell-based, HTS. 5-hydroxytryptamine receptor 1E (Homo sapiens), P28566. CHO 5-HT1E Ga15 NFAT-bla reporter, FRET; 0% DMSO wells, 100% control agonist wells. activation, % at 6 µM. actives 0.69% (n = 65,000);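 active = activation above a set limit, the screen-wide mean activation plus 3 SD, cut at about 8.5% in these data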
Jurkat tox 60K – cytotoxicity toward Jurkat T cells, primary screen, cytotoxicity control, cell-based, Jurkat E6.1, 60K MLSMR library | AID 463, 2006 | Jurkat E6.1 viability, ATP luminescence, 48 h | actives 1.2% (n = 56,000) | inhibition, % at 4 µM;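 active = inhibition above the mean inhibition of all tested compounds plus 3 SD, cut at about 28% in these data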
HEK293 NFkB inh – inhibitors of PMA/ionomycin-induced NF-kB reporter, primary screen, antigen receptor NF-kB inhibitor project, cell-based, HEK-293 luciferase reporter, luminescence. actives 0.21% (n = 62,000). inhibition, % at 3 µM. AID 465, 2006. HEK-293 NF-kB luciferase reporter;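 active = inhibition above the mean of all tested compounds plus 3 SD, cut at about 40% in these data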
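System: NF-kB luciferase reporter HEK-293 cells | Replication: Single test | Control set: DMSO vs reference inhibitor | Evaluation: % inhibition | Schedule: 1 h pretreatment, 16 h stimulation, 37 °C | Probe or stimulus: PMA with ionomycin | Compound dosing: One dose, 3 µM | Detection: Luciferase luminescence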
5HT1a ag – human 5-HT1a receptor agonists, primary screen, cell-based, CHO, Ga15 NFAT-bla reporter | activation, % at 10 µM | CHO 5-HT1a Ga15 NFAT-bla reporter, FRET ratio; 0% basal, 100% maximal reference agonist | actives 0.56% (n = 65,000) | 5-hydroxytryptamine receptor 1A (Homo sapiens), P08908;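 active = activation above the screen-wide mean activation plus 3 SD, cut at about 19% in these data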
A number is an active result.

Results for Cn1c(-c2ccccc2)cnc1SCc1nc2ccccc2c(=O)[nH]1 ?
5-HT1A blocker: inactive; 5HT1E antag: inactive; HTR1E agonist: 59; Jurkat tox 60K: inactive; HEK293 NFkB inh: inactive; 5HT1a ag: inactive

How did CCCn1c(CN(C)Cc2ccccc2)nc2c1c(=O)n(C)c(=O)n2C do in these assays?
5-HT1A blocker: inactive; 5HT1E antag: inactive; HTR1E agonist: inactive; HEK293 NFkB inh: inactive; 5HT1a ag: inactive

Results for NS(=O)(=O)c1ccc(CCNc2ncnc3sccc23)cc1 ?
5-HT1A blocker: inactive; 5HT1E antag: inactive; HTR1E agonist: inactive; Jurkat tox 60K: 84.8; HEK293 NFkB inh: inactive; 5HT1a ag: inactive

What do the screens show for `Cn1c(=O)c2c(nc(CN3CCN(c4ccccc4)CC3)n2CCCc2ccccc2)n(C)c1=O`?
5-HT1A blocker: inactive; 5HT1E antag: inactive; HTR1E agonist: inactive; Jurkat tox 60K: inactive; HEK293 NFkB inh: inactive; 5HT1a ag: inactive

How did COc1cccc(C2C3=C(CCCC3=O)Nc3nc4ccccc4n32)c1OC (configuration not stated) do in these assays?
5-HT1A blocker: inactive; 5HT1E antag: inactive; HTR1E agonist: inactive; Jurkat tox 60K: inactive; HEK293 NFkB inh: inactive; 5HT1a ag: inactive

What do the screens show for `Nc1ccc(CN2CCN(c3ccc4ccccc4n3)CC2)cc1`?
5-HT1A blocker: inactive; 5HT1E antag: inactive; HTR1E agonist: 14; Jurkat tox 60K: inactive; HEK293 NFkB inh: inactive; 5HT1a ag: inactive

How did COCCn1c(COc2ccc(Cl)cc2)nnc1SCC(N)=O do in these assays?
5-HT1A blocker: inactive; 5HT1E antag: inactive; HTR1E agonist: inactive; Jurkat tox 60K: inactive; HEK293 NFkB inh: inactive; 5HT1a ag: inactive

How did CS(=O)(=O)N(CC(=O)Nc1cccc(F)c1)Cc1ccccc1 do in these assays?
5-HT1A blocker: inactive; 5HT1E antag: inactive; HTR1E agonist: inactive; Jurkat tox 60K: inactive; HEK293 NFkB inh: inactive; 5HT1a ag: inactive

How did Cc1nn(-c2nc3ccccc3s2)c(C)c1Oc1ccccc1O do in these assays?
5-HT1A blocker: inactive; 5HT1E antag: inactive; HTR1E agonist: inactive; Jurkat tox 60K: 28.3; HEK293 NFkB inh: inactive; 5HT1a ag: inactive

How did O=c1c2ccccc2nc(SCc2nc(-c3ccccc3)no2)n1-c1ccc(F)cc1 do in these assays?
5-HT1A blocker: inactive; 5HT1E antag: inactive; HTR1E agonist: inactive; Jurkat tox 60K: inactive; HEK293 NFkB inh: inactive; 5HT1a ag: 20.4

How did COc1ccc(N=c2oc3cc(O)ccc3cc2C(=O)NCC2CCCO2)cc1 (configuration not stated) do in these assays?
5-HT1A blocker: inactive; 5HT1E antag: inactive; HTR1E agonist: inactive; Jurkat tox 60K: inactive; HEK293 NFkB inh: inactive; 5HT1a ag: 25.8

Results for Cc1ccc(N2CCN(C(=O)c3ccccc3)CC2)c(C)c1 ?
5-HT1A blocker: inactive; 5HT1E antag: inactive; HTR1E agonist: inactive; Jurkat tox 60K: inactive; HEK293 NFkB inh: inactive; 5HT1a ag: inactive

What do the screens show for `COc1ccc(S(=O)(=O)N2CCC(n3cnc4cc(C(F)(F)F)ccc43)CC2)cc1`?
5-HT1A blocker: inactive; 5HT1E antag: inactive; HTR1E agonist: 22; Jurkat tox 60K: inactive; HEK293 NFkB inh: inactive; 5HT1a ag: inactive

Results for CN(C)CCCN1C(=O)C(=O)/C(=C(/O)c2ccc3c(c2)OCO3)C1c1ccccn1 (configuration not stated) ?
5-HT1A blocker: inactive; 5HT1E antag: inactive; HTR1E agonist: inactive; Jurkat tox 60K: inactive; HEK293 NFkB inh: inactive; 5HT1a ag: inactive

Results for O=C(CSc1nc2ccccc2o1)Nc1ccc(N2CCOCC2)c(Cl)c1 ?
5-HT1A blocker: inactive; 5HT1E antag: inactive; HTR1E agonist: inactive; Jurkat tox 60K: inactive; HEK293 NFkB inh: inactive; 5HT1a ag: inactive

Results for COC(=O)c1ccc(CSc2nc(C)nc3sc(C)c(C)c23)o1 ?
5-HT1A blocker: 50; 5HT1E antag: 33; HTR1E agonist: inactive; Jurkat tox 60K: inactive; HEK293 NFkB inh: inactive; 5HT1a ag: inactive

What do the screens show for `COc1ccc(N2CCN(C(=O)CSc3ncccc3-c3nc4ccccc4[nH]3)CC2)cc1`?
5-HT1A blocker: inactive; 5HT1E antag: inactive; HTR1E agonist: inactive; Jurkat tox 60K: inactive; HEK293 NFkB inh: inactive; 5HT1a ag: inactive

How did CCNc1ccc(C(=O)OCC)cc1NC(=O)c1cc(S(=O)(=O)N2CCOCC2)ccc1C do in these assays?
5-HT1A blocker: inactive; 5HT1E antag: inactive; HTR1E agonist: inactive; HEK293 NFkB inh: inactive; 5HT1a ag: inactive

What do the screens show for `CCN(CC)c1ccc(NC(=O)C2CCCN(S(=O)(=O)c3cccnc3)C2)c(C)c1` (configuration not stated)?
5-HT1A blocker: inactive; 5HT1E antag: 32; HTR1E agonist: inactive; Jurkat tox 60K: inactive; HEK293 NFkB inh: inactive; 5HT1a ag: inactive

How did COc1cccc(OCc2nc3ncc(Br)cc3[nH]2)c1 do in these assays?
5-HT1A blocker: inactive; 5HT1E antag: inactive; HTR1E agonist: inactive; Jurkat tox 60K: 65; HEK293 NFkB inh: inactive; 5HT1a ag: inactive

What do the screens show for `CCN(CC)c1nc2cc(OC)ccc2cc1C#N`?
5-HT1A blocker: inactive; 5HT1E antag: inactive; HTR1E agonist: inactive; Jurkat tox 60K: inactive; HEK293 NFkB inh: inactive; 5HT1a ag: inactive

What do the screens show for `CN(CC1CCCO1)S(=O)(=O)c1ccc(C(=O)Nc2nc(-c3ccccn3)cs2)cc1` (configuration not stated)?
5-HT1A blocker: inactive; 5HT1E antag: inactive; HTR1E agonist: inactive; Jurkat tox 60K: 52; HEK293 NFkB inh: inactive; 5HT1a ag: inactive

Results for O=C(Nc1cccc(F)c1)C1C2C=CC3(CN(CCCN4CCOCC4)C(=O)C13)O2 (configuration not stated) ?
5-HT1A blocker: inactive; 5HT1E antag: inactive; HTR1E agonist: inactive; Jurkat tox 60K: inactive; HEK293 NFkB inh: inactive; 5HT1a ag: inactive

What do the screens show for `O=C(Nc1ccc(N2CCN(C(=O)c3ccco3)CC2)c(Cl)c1)c1cc2ccccc2o1`?
5-HT1A blocker: inactive; 5HT1E antag: 38.3; HTR1E agonist: inactive; Jurkat tox 60K: inactive; HEK293 NFkB inh: inactive; 5HT1a ag: inactive

Results for CCOC(=O)C1CCN(C(c2cccnc2)c2c(NC(=O)c3ccco3)sc(C)c2C)CC1 (configuration not stated) ?
5-HT1A blocker: inactive; 5HT1E antag: inactive; HTR1E agonist: 52; Jurkat tox 60K: 34; HEK293 NFkB inh: inactive; 5HT1a ag: inactive

Results for CC(C)CCn1c(CN2CCN(C(=O)c3ccco3)CC2)nc2c1c(=O)n(C)c(=O)n2C ?
5-HT1A blocker: inactive; 5HT1E antag: inactive; HTR1E agonist: inactive; Jurkat tox 60K: inactive; HEK293 NFkB inh: inactive; 5HT1a ag: 57

Results for CC(/C=N/n1cnnc1)=C\c1ccco1 ?
5-HT1A blocker: inactive; 5HT1E antag: inactive; HTR1E agonist: inactive; Jurkat tox 60K: inactive; HEK293 NFkB inh: inactive; 5HT1a ag: inactive

What do the screens show for `Cc1ccc(OC(=O)CCc2c(C)nc3ncnn3c2C)cc1`?
5-HT1A blocker: inactive; 5HT1E antag: inactive; HTR1E agonist: inactive; Jurkat tox 60K: inactive; HEK293 NFkB inh: inactive; 5HT1a ag: inactive

High-throughput results from PubChem.
